Data set [1] can be described thus: Binding to human plasma proteins. As to conditions: pooled human plasma. Format: in vitro ADME.
A short description of data set [2]: Blood-to-plasma partition ratio. The class given is in vitro ADME. As to conditions: blood and plasma.
The nature of data set [3]: Binding to human brain tissue. Format: in vitro ADME. As to conditions: pooled human brain tissue.
A short description of data set [4]: In vitro metabolism in pooled human liver microsomes. Format: in vitro ADME. The procedure, abridged:
(§1)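 Test compound (0.5 to 50 μmol/L) incubated with pooled human microsomes (0.4 mg/mL) at 37°C for 30 minutes. Overall drug disappearance velocity plotted against initial concentration and fitted to the Michaelis–Menten equation by nonlinear regression. Intrinsic clearance was taken as Vmax/Km.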

Data set [5] is described as follows: In vitro metabolism in pooled human intestine microsomes. The class given is in vitro ADME. In short, it runs like this:
as §1

Data set [6] is described as follows: Bidirectional transwell permeability, parental MDCKII monolayer. The class given is in vitro ADME. Particulars: dog, MDCK, pH 7.4, Intrinsic passive transcellular permeability (Papp,A-B/λ), unbound and unionized drug.
Data set [7] is described as follows: Whole-body-4Brain PBPK model simulation of plasma and CNS pharmacokinetics. The arrangement: species or system human. As to conditions: PBPK input; for fa: assigned based on observed data; for Ka: first-order absorption rate constant; for Ka / Lag time: observed.
Details of data set [8]: species or system human. Particulars: IVIVE predicted.
Data set [9] can be described thus: Observed clinical plasma, CSF and brain metastasis pharmacokinetics in patients. The class given is in vivo, human.
A further data set has as its target HER2 kinase. Particulars: read-out: IC50 for inhibition of HER2 kinase; ADP-Glo assay; cited from earlier work.
The conditions of data set [10]: cited from earlier work; for Observed CSF concentration (mean) / Observed CSF Kp,uu, geometric mean: 13 patients; for Observed CSF concentration (mean): 300 mg twice daily with trastuzumab and capecitabine, 2-5 hours postdosing.
The subject of data set [11] is HER2-positive breast cancer. Particulars: cited from earlier work; for Cumulative incidence of intervention for CNS metastases: NALA phase III, each drug plus capecitabine, P = 0.043; for CNS objective response rate, monotherapy: pretreated HER2-positive breast cancer patients with progressive brain metastases.

pIC50: −log10 of the molar value. Several values for one entry are separate records, joined by “and”; a condition that tells them apart may be missing. Equal values may be shown once. Read-outs that look alike come from different tables or passages of the source.

`CCOc1cc2ncc(C#N)c(Nc3ccc(OCc4ccccn4)c(Cl)c3)c2cc1NC(=O)/C=C/CN(C)C` [neratinib] had a fraction unbound in data set [1] of […]. Also, in [2], the blood plasma ratio came to […]. Also, the fraction unbound in [3] is 0.004. For the same compound, in data set [4], the microsomal CLint was 39 µL/min/mg. For the same compound, the microsomal CLint in [5] came out at 24.6 µL/min/mg. Also, the Papp A→B at 1 h, 1 μmol/L in [6] was 13.5 ×10⁻⁶ cm/s. In [7], this compound registered a fa of 0.2, a Ka of 0.25 and a Lag time of 0.8 h. The “Ratio of BBB passive clearance (PSB) to active efflux clearance (CLefflux,BBB)” value in data set [8] is […]. Also, the “Unbound plasma concentration corresponding to observed total” value in [9] (2 patients, assuming fraction unbound in plasma 0.007, data of ref 28) is 0.43 nmol/L and 0.67 nmol/L. The pIC50 on HER2 kinase is […]. In addition, in data set [10] (2 patients, 240 mg once daily), the “Observed total plasma concentration” value is […]. The “Disease-free survival vs placebo, HR” value in [11] (ExteNET, 240 mg once daily, 1 year, 95% CI 0.46-0.84) is given as 0.63. In addition, the “Cumulative incidence of CNS metastases vs placebo” value in data set [11] (ExteNET, 240 mg once daily, 1 year) is listed as “no statistically significant difference”. Moreover, in [11], the “Cumulative incidence of intervention for CNS metastases” value is 22.8% and the “CNS objective response rate, monotherapy” value is 8%. For the same compound, in [11] (NEfERT-T, neratinib plus paclitaxel vs trastuzumab plus paclitaxel, 95% CI 0.26-0.78), the “Time to CNS metastases, hazard ratio” value is recorded as […]. Besides, the “Incidence of symptomatic or progressive CNS recurrence” value in data set [11] (NEfERT-T, neratinib plus paclitaxel vs trastuzumab plus paclitaxel) is 8.3%.
`CS(=O)(=O)CCNCc1ccc(-c2ccc3ncnc(Nc4ccc(OCc5cccc(F)c5)c(Cl)c4)c3c2)o1` [lapatinib] displayed a fraction unbound in data set [1] of 0.014. For the same compound, in data set [3], the fraction unbound worked out at 0.0004. In addition, in data set [4], the microsomal CLint is 22.8 µL/min/mg. In data set [5], the microsomal CLint was 5.66 µL/min/mg. In addition, the apparent permeability from apical to basolateral (Papp A→B) at 1 h, 1 μmol/L in [6] was 4.14 ×10⁻⁶ cm/s. Besides, in data set [9] (two patients, assuming fraction unbound in plasma 0.014, data of ref 27), the “Estimated CSF Kp,uu from observed data” value was 0.092. In [11], the “Cumulative incidence of intervention for CNS metastases” value is on record as 29.2%; the “CNS response rate, combined with stereotactic radiosurgery” value is 75%; the “CNS response rate, combined with whole-brain radiation therapy” value was 79%; the “CNS objective response rate, monotherapy” value is 6%.
Turning to `Cc1cc(Nc2ncnc3ccc(NC4=NC(C)(C)CO4)cc23)ccc1Oc1ccn2ncnc2c1` [tucatinib], the fraction unbound in [1] was determined as 0.03; in [3] it was 0.015. Further, the blood plasma ratio in [2] came out at 0.93. Also, the results for the microsomal CLint in data set [4] and in [5] were 41.8 µL/min/mg and 4.5 µL/min/mg, respectively. Further, the Papp A→B at 1 h, 1 μmol/L in data set [6] is 13.3 ×10⁻⁶ cm/s. Further, the fa in data set [7] is listed as 0.5. The same compound had a Ka in data set [7] of 0.8. In data set [7], this compound gave a Lag time of 0.6 h. Further, the “Ratio of BBB passive clearance (PSB) to active efflux clearance (CLefflux,BBB)” value in data set [8] is given as 0.83. In addition, on HER2 kinase, the pIC50 is 8.16. Besides, the “Observed CSF concentration (mean)” value is on record as 10.9 nmol/L in data set [10] (cycle 1 day 1) and 21.6 nmol/L in data set [10] (cycle 2 day 1). Further, the results for the “Observed CSF Kp,uu, geometric mean” value in [10] (cycle 1 day 1) and in data set [10] (cycle 2 day 1) were 0.51 and 0.76, respectively. In [11] (HER2CLIMB, tucatinib added to trastuzumab and capecitabine, 95% CI 0.22-0.48), the “Risk of intracranial progression or death, HR” value is 0.32. Moreover, the “Risk of death, HR” value in data set [11] (HER2CLIMB, tucatinib added to trastuzumab and capecitabine, 95% CI 0.40-0.85) is on record as 0.58.

By fraction unbound is commonly meant free concentration divided by total concentration. A low value points to little free substance. As usually defined, the microsomal CLint is the rate of metabolic loss divided by the concentration. By Papp A→B is commonly meant the apparent permeability from the apical to the basolateral side of a cell layer. As usually defined, the pIC50 is the IC50 on a negative log10 scale, so that one unit is a factor of ten.

The record behind these values is article PMC9357092 (Clinical Cancer Research, 2022).
